Paper PMC13094344 (ACS chemical neuroscience, 2017)

Columns and labels:
hCB1R [1] = target: T1, hCB1R (Homo sapiens, UniProt P21554); assay: PLCβ3 phosphorylation, In-cell western; type: cell-based; conditions: 1 nM – 10 μM; HEK293A and Neuro2a cells
hCB1R [2] = target: T1, hCB1R; assay: ERK1/2 phosphorylation, In-cell western; type: cell-based; conditions: 1 nM – 10 μM; HEK293A and Neuro2a cells
hCB2R = hCB2R (Homo sapiens, UniProt P34972); assay: [3H]CP55,940 binding to CHO-hCB2R membranes; conditions: data not shown
Summary of the method: (§1)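 Filtration displacement assay with 0.7 nM [3H]CP55,940 in 50 mM Tris-HCl/50 mM Tris-base, 0.1% BSA, pH 7.4, run 60 min at 37 °C. Membranes were from CHO cells stably expressing hCB2R (50 µg protein) or from mouse whole brain. Test compound was added from 10 mM DMSO stock (0.1% DMSO final). Nonspecific binding used 1 µM unlabelled CP55,940; radioactivity was counted by liquid scintillation.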

hCB1R [3] = target: T1, hCB1R; assay: Arrestin2 recruitment to hCB1R-GFP2 by BRET2; type: cell-based; conditions: for Arrestin2 recruitment by the compound alone: 1 nM – 10 μM, HEK293A or Neuro2a cells; for Log(αβ) / α (affinity modulation) / β (efficacy modulation) / τB (modulator efficacy): BRETEff, HEK293A, ± SD; for Log(αβ) / α (affinity modulation) / β (efficacy modulation): CP55,940 as agonist; for τB (modulator efficacy): fraction of the efficacy of CP55,940
hCB1R [4] = assay: Induced signaling bias, cAMP inhibition versus arrestin2 recruitment, ΔLog; type: cell-based, human; conditions: CP55,940, 95% CI; for ΔLog(αβ): cAMP versus arrestin2 (BRET2); for Induced Bias: toward inhibition of cAMP production over arrestin2 recruitment
Summary of the method: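 Arrestin2 arm: HEK293A cells were transfected with hCB1R-GFP2 and arrestin2-Rluc. Cells were suspended in BRET buffer 48 h later and read by BRET2 (coelenterazine 400a 50 μM; emissions 405/510 nm). cAMP arm: HEK-CRE cells carried hCB1R-GFP2 and were read by luciferase reporter in 10 µM forskolin. CP55,940 1 nM–10 µM ± test compound 1 nM–10 µM, 0.1% DMSO. Data were fit to an allosteric binding plus Black-Leff operational model, with four independent estimates.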

CB1R [5] = target: T2, CB1R (Mus musculus, UniProt P47746); assay: Electrically-evoked contractions of mouse isolated vas deferens
hCB1R [6] = target: T1, hCB1R; assay: cAMP luciferase reporter assay in HEK-CRE cells transfected with hCB1R-GFP2; type: cell-based; conditions: for Log(αβ) / α (affinity modulation) / β (efficacy modulation): CP55,940 as agonist, ± SD; for τB (modulator efficacy): fraction of the efficacy of CP55,940, ± SD
CB1R [7] = target: T2, CB1R; assay: [3H]CP55,940 binding to mouse brain membranes; conditions: 1 nM – 10 μM
Summary of the method: as §1

hCB1R [8] = target: T1, hCB1R; assay: [3H]CP55,940 binding to CHO-hCB1R membranes; conditions: 10 μM

T2 sequence (P47746 whole entry): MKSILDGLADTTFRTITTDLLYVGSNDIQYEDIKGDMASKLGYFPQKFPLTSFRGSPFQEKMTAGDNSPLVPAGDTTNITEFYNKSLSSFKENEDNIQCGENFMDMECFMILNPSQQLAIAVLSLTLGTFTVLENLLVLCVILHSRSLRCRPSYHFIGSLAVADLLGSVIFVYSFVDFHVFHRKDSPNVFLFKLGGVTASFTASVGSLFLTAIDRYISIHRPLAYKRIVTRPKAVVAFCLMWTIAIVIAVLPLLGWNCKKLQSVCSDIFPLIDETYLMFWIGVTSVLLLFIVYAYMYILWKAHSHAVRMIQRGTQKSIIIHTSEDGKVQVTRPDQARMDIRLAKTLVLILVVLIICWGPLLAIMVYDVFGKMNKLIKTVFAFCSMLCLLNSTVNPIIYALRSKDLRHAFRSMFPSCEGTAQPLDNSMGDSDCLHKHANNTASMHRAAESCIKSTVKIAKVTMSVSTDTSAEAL
T1 sequence (P21554 whole entry): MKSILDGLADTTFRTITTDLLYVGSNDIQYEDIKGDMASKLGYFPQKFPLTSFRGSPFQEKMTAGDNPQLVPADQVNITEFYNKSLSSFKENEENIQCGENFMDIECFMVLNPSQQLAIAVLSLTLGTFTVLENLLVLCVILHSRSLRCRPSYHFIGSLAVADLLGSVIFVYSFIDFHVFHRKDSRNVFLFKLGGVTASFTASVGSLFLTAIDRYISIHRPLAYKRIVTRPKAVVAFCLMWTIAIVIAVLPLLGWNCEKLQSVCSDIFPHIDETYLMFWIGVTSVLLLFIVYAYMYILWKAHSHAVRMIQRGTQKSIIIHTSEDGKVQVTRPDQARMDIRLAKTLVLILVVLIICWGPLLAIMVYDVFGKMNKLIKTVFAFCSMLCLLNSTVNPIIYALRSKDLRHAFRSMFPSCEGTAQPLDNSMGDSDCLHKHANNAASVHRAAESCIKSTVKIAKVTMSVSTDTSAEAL
hCB2R, sequence (P34972 whole entry): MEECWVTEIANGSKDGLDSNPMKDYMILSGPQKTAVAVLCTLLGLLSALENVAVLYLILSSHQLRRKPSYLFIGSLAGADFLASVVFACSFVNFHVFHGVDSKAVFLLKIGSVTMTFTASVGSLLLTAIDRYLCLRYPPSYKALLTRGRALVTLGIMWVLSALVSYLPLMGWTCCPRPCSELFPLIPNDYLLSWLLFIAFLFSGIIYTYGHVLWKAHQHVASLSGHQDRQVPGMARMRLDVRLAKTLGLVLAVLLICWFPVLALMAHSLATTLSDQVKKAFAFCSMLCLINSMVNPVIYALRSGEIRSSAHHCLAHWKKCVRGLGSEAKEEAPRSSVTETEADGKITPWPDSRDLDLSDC

Row | Compound | PLCβ3 phosphorylation by the compound alone (hCB1R [1]) | ERK phosphorylation by the compound alone (hCB1R [2]) | Increase of [3H]CP55,940 binding to hCB2R (hCB2R; 10 μM) [%] | Effect on [3H]CP55,940 binding to hCB2R (hCB2R; up to 1 μM) | Arrestin2 recruitment by the compound alone (hCB1R [3]) | Log(αβ) (hCB1R [3]) | α (affinity modulation) (hCB1R [3]) | β (efficacy modulation) (hCB1R [3]) | τB (modulator efficacy) (hCB1R [3]) | ΔLog(αβ) (hCB1R [4]) | Induced Bias (hCB1R [4]) | Effect by itself on electrically-evoked contractions (CB1R [5]; 1 nM up to 10 μM, n=6, data not shown) | Effect on AEA-induced inhibition of electrically-evoked contractions (CB1R [5]; 1 μM modulator, AEA 10 and 100 nM) | Log(αβ) (hCB1R [6]) | α (affinity modulation) (hCB1R [6]) | β (efficacy modulation) (hCB1R [6]) | τB (modulator efficacy) (hCB1R [6]) | Effect on [3H]CP55,940 binding to mouse brain membranes (CB1R [7]) | Effect on [3H]CP55,940 binding (hCB1R [8])
1 | O=[N+]([O-])CC(c1ccccc1)c1c(-c2ccccc2)[nH]c2ccccc12 (centres unmarked) [GAT211] | increased | increased | 29 | no effect | increased arrestin2 recruitment in a concentration-dependent manner | 1.35 ± 0.04 | 24 ± 2.83 | 0.95 ± 0.06 | 0.15 ± 0.03 | 0.01 (−0.18 – 0.21) | n.s | no statistically significant effect | potentiated | 1.37 ± 0.06 | 21 ± 2 | 1.13 ± 0.19 | 0.19 ± 0.08 | enhanced | –
2 | O=[N+]([O-])C[C@@H](c1ccccc1)c1c(-c2ccccc2)[nH]c2ccccc12 [GAT229] | without effect | without effect | – | – | no effect | 0.97 ± 0.14 | 4.25 ± 1.5 | 2.3 ± 0.38 | 0 | 0.34 (0.14 – 0.54) | – | – | – | 1.3 ± 0.35 | 2.25 ± 1.26 | 10.75 ± 4.43 | 0 | – | –
3 | O=[N+]([O-])C[C@H](c1ccccc1)c1c(-c2ccccc2)[nH]c2ccccc12 [GAT228] | increased | increased | – | – | increased arrestin2 recruitment in a concentration-dependent manner | 0.21 ± 0.10 | 2.5 ± 0.58 | 0.68 ± 0.09 | 0.19 ± 0.04 | −0.27 (−0.40 – −0.09) | 0.54 (0.35 – 0.81) | – | – | −0.06 ± 0.36 | 1.08 ± 0.34 | 0.95 ± 0.5 | 0.15 ± 0.06 | – | weak PAM effect
